Measured values from ChEMBL document CHEMBL1121449, “Synthesis and antineoplastic activity of hydroquinone dialdehydes” (J Med Chem, 1980).

What was measured:
[1] = Tested for inhibition of growth of sarcoma 180 cells in culture; type: functional, cell-based; conditions: Mus musculus
Summary of the method: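 Sarcoma 180 cells in suspension in Fischer's medium with 10% horse serum and penicillin/streptomycin, seeded at 10^4 cells/mL. Drug added from 10× stocks in 10% Me2SO/PBS, final 1–100 μM. Control cultures contained 1% Me2SO. Triplicate Coulter counts at 24, 48 and 72 h. IC50 read from a plot of inhibition of cell-number increase at 72 h versus concentration.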

Mus musculus [2] = assay: Tested for change in body weight from onset to termination at dose of 5 mg/kg; type: functional
Summary of the method: (§1)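 Female CD-1 mice inoculated ip with 0.1 mL of 10^7 Sarcoma 180 ascites cells/mL. Drug in 0.9% NaCl with 5% ethanol and Tween 80, serially diluted in saline, given ip once daily for 6 days starting 24 h after implantation. Dose based on mean starting weight. Controls received saline. Weight change recorded from day 0 to day 7, as % change.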

Mus musculus [3] = assay: Tested for change in body weight of Mice bearing Ehrlich carcinoma from onset to termination at dose of 5 mg/kg; type: functional
Summary of the method: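 Female CD-1 mice given ip implants of Ehrlich carcinoma (0.1 mL of 10^7 cells/mL). Drug in saline containing 5% ethanol and Tween 80, injected ip once daily for 6 consecutive days from 24 h post-implant. Controls received 0.9% NaCl. % body weight change measured between tumor implantation (day 0) and day 7.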

Mus musculus [4] = assay: Tested for change in body weight of Mice bearing […] 755 from onset to termination at dose of 10 mg/kg; type: functional
Summary of the method: (§2)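 Adenocarcinoma 755 implanted ip (0.1 mL of 10^7 cells/mL) in female AKD2F1 mice. Daily ip dosing for 6 days beginning 24 h after implantation, vehicle 0.9% NaCl/5% ethanol/Tween 80, lower doses by saline dilution. Control mice received saline. Weight difference between day 0 and day 7 taken as % change and used as a toxicity measure.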

Mus musculus [5] = assay: Tested for change in body weight of Mice bearing […] 755 from onset to termination at dose of 20 mg/kg; type: functional; summary of the method: as §2
Mus musculus [6] = assay: Tested for change in body weight of Mice bearing […] 755 from onset to termination at dose of 5 mg/kg; type: functional; summary of the method: as §2
Mus musculus [7] = assay: Tested for mean survival time of Mice bearing Ehrlich carcinoma not surviving 50 days as a percentage at dose of 10 mg/kg; type: functional
Summary of the method: (§3)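 Female CD-1 mice, Ehrlich ascites carcinoma, 0.1 mL of 10^7 cells/mL given ip. Drug in 0.9% NaCl with 5% ethanol and trace Tween 80, serially diluted with saline. Dosed ip at 0.5 mL once daily for 6 days from 24 h post-implant; saline controls. T/C is the mean survival of treated mice dying before 50 days as % of controls. Survivors are those alive ≥50 days.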

Mus musculus [8] = assay: Tested for mean survival time of Mice bearing Ehrlich carcinoma not surviving 50 days as a percentage at dose of 20 mg/kg; type: functional; summary of the method: as §3
Mus musculus [9] = assay: Tested for mean survival time of Mice bearing Ehrlich carcinoma not surviving 50 days as a percentage at dose of 5 mg/kg; type: functional; summary of the method: as §3
Mus musculus [10] = assay: Tested for mean survival time of Mice bearing […] 755 not surviving 50 days as a percentage at dose of 20 mg/kg; type: functional
Summary of the method: (§4)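 Female AKD2F1 mice, adenocarcinoma 755, 0.1 mL of 10^7 cells/mL given ip. Vehicle 0.9% NaCl/5% ethanol/Tween 80, serially diluted with saline. Dosed ip at 0.5 mL once daily for 6 consecutive days starting 24 h post-implant; saline controls. T/C is the mean survival of non-50-day survivors as % of controls. Survivors are those alive ≥50 days.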

Mus musculus [11] = assay: Tested for mean survival time of Mice bearing […] 755 not surviving 50 days as a percentage at dose of 5 mg/kg; type: functional; summary of the method: as §4
Mus musculus [12] = assay: Tested for mean survival time treated animal not surviving 50 days as a percentage at dose of 10 mg/kg; type: functional
Summary of the method: (§5)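 Female CD-1 mice, Sarcoma 180 ascites, 0.1 mL of 10^7 cells/mL given ip. Drug in 0.9% NaCl, 5% ethanol, Tween 80, serially diluted with saline. Dosed ip at 0.5 mL daily for 6 days from 24 h post-implant; daily dose based on starting mean weight. T/C is the mean survival of treated mice dying before 50 days vs controls. Survivors are those alive ≥50 days out of those treated.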

Mus musculus [13] = assay: Tested for mean survival time treated animal not surviving 50 days as a percentage at dose of 15 mg/kg; type: functional; summary of the method: as §5
Mus musculus [14] = assay: Tested for mean survival time treated animal not surviving 50 days as a percentage at dose of 2.5 mg/kg; type: functional; summary of the method: as §5
Mus musculus [15] = assay: Tested for mean survival time treated animal not surviving 50 days as a percentage at dose of 20 mg/kg; type: functional; summary of the method: as §5
Mus musculus [16] = assay: Tested for mean survival time treated animal not surviving 50 days as a percentage at dose of 5 mg/kg; type: functional; summary of the method: as §5
Mus musculus [17] = assay: Tested for change in body weight from onset to termination at dose of 10 mg/kg; type: functional; summary of the method: as §1
Mus musculus [18] = assay: Tested for change in body weight from onset to termination at dose of 15 mg/kg; type: functional; summary of the method: as §1
Mus musculus [19] = assay: Tested for change in body weight from onset to termination at dose of 2.5 mg/kg; type: functional; summary of the method: as §1
Mus musculus [20] = assay: Tested for change in body weight from onset to termination at dose of 20 mg/kg; type: functional; summary of the method: as §1
Mus musculus [21] = assay: Tested for Mice bearing […] 755 surviving at least 50 days out of 5 animal treated at dose of 10 mg/kg; type: functional; summary of the method: as §4
Mus musculus [22] = assay: Tested for Mice bearing […] 755 surviving at least 50 days out of 5 animal treated at dose of 20 mg/kg; type: functional; summary of the method: as §4
Mus musculus [23] = assay: Tested for Mice bearing […] 755 surviving at least 50 days out of 5 animal treated at dose of 5 mg/kg; type: functional; summary of the method: as §4
Mus musculus [24] = assay: Tested for number of animal surviving at least 50 days out of 10 animals treated at dose of 2.5 mg/kg; type: functional; summary of the method: as §5
Mus musculus [25] = assay: Tested for number of animal surviving at least 50 days out of 10 animals treated at dose of 20 mg/kg; type: functional; summary of the method: as §5
Mus musculus [26] = assay: Tested for number of animal surviving at least 50 days out of 15 animals treated at dose of 15 mg/kg; type: functional; summary of the method: as §5
Mus musculus [27] = assay: Tested for number of animal surviving at least 50 days out of 30 animals treated at dose of 10 mg/kg; type: functional; summary of the method: as §5
Mus musculus [28] = assay: Tested for number of animal surviving at least 50 days out of 30 animals treated at dose of 5 mg/kg; type: functional; summary of the method: as §5
Mus musculus [29] = assay: Tested for Mice bearing Ehrlich carcinoma surviving at least 50 days out of 10 animal treated at dose of 10 mg/kg; type: functional; summary of the method: as §3
Mus musculus [30] = assay: Tested for Mice bearing Ehrlich carcinoma surviving at least 50 days out of 10 animal treated at dose of 20 mg/kg; type: functional; summary of the method: as §3
Mus musculus [31] = assay: Tested for Mice bearing Ehrlich carcinoma surviving at least 50 days out of 10 animal treated at dose of 5 mg/kg; type: functional; summary of the method: as §3
Mus musculus [32] = assay: Tested for mean survival time treated animal not surviving 50 days as a percentage at dose of 30 mg/kg; type: functional; summary of the method: as §5
Mus musculus [33] = assay: Tested for change in body weight from onset to termination at dose of 30 mg/kg; type: functional; summary of the method: as §1
Mus musculus [34] = assay: Tested for number of animal surviving at least 50 days out of 5 animal treated at dose of 10 mg/kg; type: functional; summary of the method: as §5
Mus musculus [35] = assay: Tested for number of animal surviving at least 50 days out of 5 animal treated at dose of 20 mg/kg; type: functional; summary of the method: as §5
Mus musculus [36] = assay: Tested for number of animal surviving at least 50 days out of 5 animal treated at dose of 30 mg/kg; type: functional; summary of the method: as §5
Mus musculus [37] = assay: Tested for mean survival time treated animal not surviving 50 days as a percentage at dose of 1.25 mg/kg; type: functional; summary of the method: as §5
Mus musculus [38] = assay: Tested for change in body weight from onset to termination at dose of 1.25 mg/kg; type: functional; summary of the method: as §1
Mus musculus [39] = assay: Tested for number of animal surviving at least 50 days out of 10 animal treated at dose of 10 mg/kg; type: functional; summary of the method: as §5
Mus musculus [40] = assay: Tested for number of animal surviving at least 50 days out of 10 animal treated at dose of 20 mg/kg; type: functional; summary of the method: as §5
Mus musculus [41] = assay: Tested for number of animal surviving at least 50 days out of 10 animal treated at dose of 5 mg/kg; type: functional; summary of the method: as §5
Mus musculus [42] = assay: Tested for number of animal surviving at least 50 days out of 5 animal treated at dose of 1.25 mg/kg; type: functional; summary of the method: as §5
Mus musculus [43] = assay: Tested for number of animal surviving at least 50 days out of 5 animal treated at dose of 15 mg/kg; type: functional; summary of the method: as §5
Mus musculus [44] = assay: Tested for number of animal surviving at least 50 days out of 5 animal treated at dose of 2.5 mg/kg; type: functional; summary of the method: as §5

COc1c(C)c(C)c(O)c(C=O)c1C=O
IC50 [1]: 37 µM

Cc1c(C)c(O)c(C=O)c(C=O)c1O
Activity (Mus musculus [2]): 6%
Activity (Mus musculus [3]): 21%
Activity (Mus musculus [4]): -13%
Activity (Mus musculus [5]): -11%
Activity (Mus musculus [6]): -2%
Activity (Mus musculus [7]): 125%
Activity (Mus musculus [8]): 127%
Activity (Mus musculus [9]): 120%
Activity (Mus musculus [10]): 138%
Activity (Mus musculus [11]): 27%
Activity (Mus musculus [12]): 195%
Activity (Mus musculus [13]): 148%
Mean survival time, treated vs control (T/C) (Mus musculus [14]): 128%
Activity (Mus musculus [15]): 91%
Activity (Mus musculus [16]): 182%
Activity (Mus musculus [17]): 1%
Activity (Mus musculus [18]): -3%
Activity (Mus musculus [19]): 23%
Activity (Mus musculus [20]): -4%
Survivors (Mus musculus [21]): 5
Survivors (Mus musculus [22]): 2
Survivors (Mus musculus [23]): 4
Survivors (Mus musculus [24]): 0
Survivors (Mus musculus [25]): 0
Survivors (Mus musculus [26]): 0
Survivors (Mus musculus [27]): 3
Survivors (Mus musculus [28]): 3
Survivors (Mus musculus [29]): 2
Survivors (Mus musculus [30]): 3
Survivors (Mus musculus [31]): 0
IC50 [1]: 26 µM

Cc1c(C)c(O)c(C=O)c(C)c1O
Activity (Mus musculus [12]): 94%
Activity (Mus musculus [15]): 84%
Activity (Mus musculus [32]): 89%
Activity (Mus musculus [17]): 25%
Activity (Mus musculus [20]): 25%
Activity (Mus musculus [33]): 17%
Survivors (Mus musculus [34]): 0
Survivors (Mus musculus [35]): 0
Survivors (Mus musculus [36]): 0
IC50 [1]: 27 µM

O=Cc1c(C=O)c(O)c2ccccc2c1O
Activity (Mus musculus [2]): 14%
Activity (Mus musculus [37]): 81%
Activity (Mus musculus [12]): 90%
Activity (Mus musculus [13]): 64%
Mean survival time, treated vs control (T/C) (Mus musculus [14]): 81%
Activity (Mus musculus [15]): 76%
Activity (Mus musculus [16]): 93%
Activity (Mus musculus [38]): 16%
Activity (Mus musculus [17]): 17%
Activity (Mus musculus [18]): 0%
Activity (Mus musculus [19]): 14%
Activity (Mus musculus [20]): 1%
Survivors (Mus musculus [39]): 0
Survivors (Mus musculus [40]): 0
Survivors (Mus musculus [41]): 0
Survivors (Mus musculus [42]): 0
Survivors (Mus musculus [43]): 1
Survivors (Mus musculus [44]): 0
IC50 [1]: 66 µM
